From ChEMBL document CHEMBL1130202, “Biologically active heteroarotinoids exhibiting anticancer activity and decreased toxicity” (J Med Chem, 1997)
Activity calls are given as the source filed them. The calls are words filed in the database; no cut-off is given here.

What was measured:
Mus musculus [1] = species on record: Mus musculus; assay: Alopecia in mice observed at mid dose 2 with Hypervitaminosis; 3/16; format: functional, organism-based
Mus musculus [2] = species on record: Mus musculus; assay: Alopecia in mice observed at high dose with Hypervitaminosis; 4/16; format: functional, organism-based
Mus musculus [3] = species on record: Mus musculus; assay: Avoiding pressure on limbs in mice at high dose with Hypervitaminosis; 4/16; format: functional, organism-based; details: Limb
Mus musculus [4] = species on record: Mus musculus; assay: Enlarged lymph in gross pathological observations in mice with hypervitaminosis A at mid dose 1 with gross observations/total number of mice in group; 2/16; format: functional, organism-based
Mus musculus [5] = species on record: Mus musculus; assay: Enlarged spleen in Gross pathological observations in mice with hypervitaminosis A at mid dose 1 with gross observations/total number of mice in group; 1/16; format: functional, organism-based
Mus musculus [6] = species on record: Mus musculus; assay: Mortality rate in mice in mid dose 1; format: functional
Summary of the method: (§1)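 Male B6D2F1 mice given compound daily by gavage in corn oil at the stated dose levels, with corn oil vehicle controls. Deaths counted as animals found dead or sacrificed moribund, with day(s) of death recorded. Heteroarotinoid groups ran to day 65 and low-dose reference groups to day 25.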

Mus musculus [7] = species on record: Mus musculus; assay: Mortality rate in mice in mid dose 2; format: functional; summary of the method: as §1
Mus musculus [8] = species on record: Mus musculus; assay: Skin scaling in mice at high dose with Hypervitaminosis; 2/16; format: functional, organism-based
Mus musculus [9] = species on record: Mus musculus; assay: Avoiding pressure on limbs in mice at mid dose 1 with Hypervitaminosis 0/16; format: functional, organism-based; details: Limb
Mus musculus [10] = species on record: Mus musculus; assay: Effect of compound on right testicle to body weight ratios in mice at high dose on day 65; all the animals died by day 65; format: functional, organism-based
Summary of the method: (§2)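 Male B6D2F1 mice dosed daily by gavage with compound in corn oil; vehicle 1 (corn oil) controls run to termination on day 65. Low, mid 1, mid 2 and high dose groups, with dosage increases partway through the study. Organ-to-body weight ratios (×1000) taken at necropsy on day 65, reported as mean ± SD for 4 to 8 animals and as % difference from vehicle.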

Mus musculus [11] = species on record: Mus musculus; assay: Enlarged lymph in gross pathological observations in mice with hypervitaminosis A at low dose with gross observations/total number of mice in group; 6/16; format: functional, organism-based
Mus musculus [12] = species on record: Mus musculus; assay: Effect of compound on white blood cells levels in mice at mid dose 2 on day 8; format: functional
Summary of the method: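 Male B6D2F1 mice were gavaged daily with compound in corn oil at low, mid 1, mid 2 or high dose. Serum triglycerides and circulating white blood cells were measured on the stated day (8, 29, 36, 65). Values are group mean ± SD expressed as % relative to corn-oil vehicle, with significance at p ≤ 0.05.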

Mus musculus [13] = species on record: Mus musculus; assay: Effect of compound on serum Alkaline phosphatase levels in mice at low dose on day 36; format: functional
Summary of the method: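 Male B6D2F1 mice dosed daily by oral gavage in corn oil at low, mid 1, mid 2 or high dose. Blood sampled on set days (8, 29, 36, 65) for clinical chemistry, serum alkaline phosphatase and triglycerides. Group mean ± SD reported as % relative to vehicle 1; significance p < 0.05 versus corn oil vehicle.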

Mus musculus [14] = species on record: Mus musculus; assay: Enlarged spleen in Gross pathological observations in mice with hypervitaminosis A at low dose with gross observations/total number of mice in group; 3/16; format: functional, organism-based
Mus musculus [15] = species on record: Mus musculus; assay: Effect of compound on adrenal to body weight ratios in mice at high dose on day 65; all the animals died by day 65; format: functional, organism-based; summary of the method: as §2
Mus musculus [16] = species on record: Mus musculus; assay: Fracture incidence in mouse at mid dose 2; 6/7
Mus musculus [17] = species on record: Mus musculus; assay: Enlarged lymph in gross pathological observations in mice with hypervitaminosis A at mid dose 1 with gross observations/total number of mice in group; 0/16; format: functional, organism-based
Mus musculus [18] = species on record: Mus musculus; assay: Alopecia in mice observed at high dose with Hypervitaminosis; 1/16; format: functional, organism-based
Mus musculus [19] = species on record: Mus musculus; assay: Avoiding pressure on limbs in mice at high dose with Hypervitaminosis; 0/16; format: functional, organism-based; details: Limb
Mus musculus [20] = species on record: Mus musculus; assay: Skin scaling in mice at mid dose 1 with Hypervitaminosis; 1/16; format: functional, organism-based
Mus musculus [21] = assay: Effect of compound on Spleen to body weight ratios in mice at 0.8 mg/kg/day dose on day 65; dead by day 65; format: functional, organism-based; summary of the method: as §2
Mus musculus [22] = assay: Effect of compound on adrenal to body weight ratios in mice at 0.4 mg/kg/day dose; all the animals died by day 65; format: functional, organism-based
Mus musculus [23] = assay: Effect of compound on right testicle to body weight ratios in mice at 0.4 mg/kg/day dose on day 65; format: functional, organism-based
Mus musculus [24] = assay: Alopecia observed at 0.01 mg/kg/day dose in mice with hypervitaminosis; 6/8; format: functional, organism-based
Mus musculus [25] = assay: Alopecia observed at 0.05 mg/kg/day dose in mice with hypervitaminosis; 8/8; format: functional, organism-based
Mus musculus [26] = assay: Alopecia observed at 0.4 mg/kg/day dose in mice with hypervitaminosis; 8/16; format: functional, organism-based
Mus musculus [27] = assay: Avoiding pressure on limbs at 0.01 mg/kg/day dose in mice hypervitaminosis; 0/16; format: functional, organism-based; details: Limb
Mus musculus [28] = assay: Avoiding pressure on limbs at 0.1 mg/kg/day dose in mice hypervitaminosis; 0/16; format: functional, organism-based; details: Limb
Mus musculus [29] = assay: Enlarged lymph in gross pathological observations with hypervitaminosis A at 0.1 mg/kg/day dose with gross observations/total number of animals in group'' 16/16; format: functional, organism-based
Mus musculus [30] = assay: Enlarged lymph in gross pathological observations with hypervitaminosis A in mice at 0.01 mg/kg/day dose with gross observations/total number of animals in group; 6/8; format: functional, organism-based
Mus musculus [31] = assay: Enlarged lymph in gross pathological observations with hypervitaminosis A in mice at 0.4 mg/kg/day dose with gross observations/total number of animals in group; 12/16; format: functional, organism-based
Mus musculus [32] = assay: Enlarged lymph in gross pathological observations with hypervitaminosis A in mice at 0.8 mg/kg/day dose with gross observations/total number of animals in group; 8/16; format: functional, organism-based
Mus musculus [33] = assay: Enlarged spleen in Gross pathological observations with hypervitaminosis A at 0.01 mg/kg/day dose with gross observations/total number of animals in group; 5/8; format: functional, organism-based
Mus musculus [34] = assay: Enlarged spleen in Gross pathological observations with hypervitaminosis A at 0.8 mg/kg/day dose with gross observations/total number of animals in group; 0/16; format: functional, organism-based
Mus musculus [35] = assay: Skin scaling at 0.01 mg/kg/day in mice with hypervitaminosis; 4/8; format: functional, organism-based
Mus musculus [36] = assay: Skin scaling at 0.05 mg/kg/day in mice with hypervitaminosis; 8/8; format: functional, organism-based
Mus musculus [37] = assay: Skin scaling at 0.1 mg/kg/day in mice with hypervitaminosis; 14/16; format: functional, organism-based
Mus musculus [38] = assay: Enlarged spleen in Gross pathological observations with hypervitaminosis A in mice at 0.4 mg/kg/day dose with gross observations/total number of animals in group; 0/16; format: functional, organism-based
Mus musculus [39] = assay: Fracture incidents in mouse at 0.05 mg/kg/day; 7/8
Mus musculus [40] = assay: Fracture incidents in mouse at 0.4 mg/kg/day; 3/12
Mus musculus [41] = assay: Average number of fractures per mouse at 0.01 mg/kg/day
Mus musculus [42] = assay: Effects of retinoids on thymus to body weight ratios in mice at 0.01 mg/kg/day dose
Mus musculus [43] = assay: Effect of compound on adrenal to body weight ratios in mice at 0.05 mg/kg/day dose; measured on day 25

CC(/C=C/C=C(\C)c1ccc2c(c1)C(C)(C)CCO2)=C\C(=O)O
Activity (Mus musculus [1]): inactive
Activity (Mus musculus [2]): Weak activity
Activity (Mus musculus [3]): Weak activity
Activity (Mus musculus [4]): inactive
Activity (Mus musculus [5]): inactive
Mortality (Mus musculus [6]): 0 day of death
Mortality (Mus musculus [7]): 0 day of death
Activity (Mus musculus [8]): inactive
Activity (Mus musculus [9]): inactive

C/C(=C\c1ccc(C(=O)O)cc1)c1ccc2c(c1)C(C)(C)CCO2
Activity (Mus musculus [10]): Toxic
Activity (Mus musculus [11]): Weak activity
Activity (Mus musculus [12]): 5.26
Activity (Mus musculus [13]): 77.4
Activity (Mus musculus [14]): inactive
Activity (Mus musculus [15]): Toxic
Activity (Mus musculus [16]): Active

CC(/C=C/C=C(\C)c1ccc2c(c1)C(C)(C)CCS2)=C\C(=O)O
Activity (Mus musculus [17]): inactive
Activity (Mus musculus [18]): inactive
Activity (Mus musculus [19]): inactive
Activity (Mus musculus [20]): inactive

C/C(=C\c1ccc(C(=O)O)cc1)c1ccc2c(c1)C(C)(C)CCC2(C)C
Activity (Mus musculus [21]): Toxic
Activity (Mus musculus [22]): Toxic
Activity (Mus musculus [23]): Toxic
Activity (Mus musculus [24]): Active
Activity (Mus musculus [25]): Active
Activity (Mus musculus [26]): Weak activity
Activity (Mus musculus [27]): inactive
Activity (Mus musculus [28]): inactive
Activity (Mus musculus [29]): Active
Activity (Mus musculus [30]): Active
Activity (Mus musculus [31]): Active
Activity (Mus musculus [32]): Weak activity
Activity (Mus musculus [33]): Weak activity
Activity (Mus musculus [34]): inactive
Activity (Mus musculus [35]): Weak activity
Activity (Mus musculus [36]): Active
Activity (Mus musculus [37]): Active
Activity (Mus musculus [38]): inactive
Activity (Mus musculus [39]): Active
Activity (Mus musculus [40]): Weak activity
Activity (Mus musculus [41]): 0.1
Activity (Mus musculus [42]): Toxic
Activity (Mus musculus [43]): Toxic
